Results collected from several papers.
Protocols differ between the studies behind these lines. pEC50, pIC50, pKd, pKi: −log10 of the molar value.
mreB: mreB (Escherichia coli, UniProt P0A9X4)
Cnr2: Cannabinoid receptor 2 (Cnr2, Mus musculus, UniProt P47936)
CTSL: Procathepsin L (CTSL, Homo sapiens, UniProt P07711)

| SMILES | target | effect on | mode | technique | notes | endpoint | value |
| --- | --- | --- | --- | --- | --- | --- | --- |
| Cc1ccnc2c1NC(=O)c1cccnc1N2C1CC1 | pol (Feline immunodeficiency virus, UniProt P16088) | binding |  | SPR |  | pKd | 3.73 |
| O=P(O)(O)Oc1cccc(OP(=O)(O)O)c1 | Signal transducer and activator of transcription 5B, SH2 (STAT5B, Homo sapiens, UniProt P51692) | ligand displacement |  | FP |  | pIC50 | 4.26 |
| NC1CCCCc2c1[nH]c1ccc(Br)cc21 (stereo not shown) | mreB | ATPase activity | inhibitor | absorbance |  | pIC50 | 4.36 |
| CCCCCCC(C)(C)c1ccc([C@@H]2C[C@H](O)CC[C@H]2CCCO)c(O)c1 | Cnr2 | cAMP | agonist |  |  | pEC50 | 10.30 |
| C[C@H](N)Cn1ncc2ccc3c(c21)CCCO3 | Alpha-1B adrenergic receptor (Adra1b, Rattus norvegicus, UniProt P15823) | ligand displacement |  | radioligand |  | pIC50 | 4.13 |
| CC(C)c1cccc(NC(=O)C2CC(=O)Nc3ccccc32)c1 (stereo not shown) | CTSL | enzyme activity | inhibitor | FRET |  | pIC50 | 4.78 |
| CCOC(=O)C(CC)(CCCSCCOCCOCCOCCNC(=O)OC(C)(C)C)NC(=O)c1ccc(C2CC2)c(Cc2ccc(F)cc2)n1 (stereo not shown) | Cnr2 | cAMP | agonist |  |  | pEC50 | 7.68 |
| CC(NCCCNC(=O)c1cc(Cl)c(Cl)s1)c1cc2cc(Br)ccc2[nH]1 (stereo not shown) | mreB | ATPase activity | inhibitor | absorbance |  | pIC50 | 5.22 |
| NC(=O)[C@@H]1CC(F)(F)CN1C(=O)c1ccc(N2CC(F)(F)C2)c(OCC2CC2)n1 | Cnr2 | ligand displacement |  | radioligand | cell membranes | pKi | 6.72 |
| CCCCNNC(=O)c1ccc(Br)cc1 | Histone deacetylase 4 (HDAC4, Homo sapiens, UniProt P56524) | enzyme activity | inhibitor | fluorescence |  | pIC50 | < 4.00 |
| CCOC(=O)c1c(NCc2ccc(SC)cc2)c2cccc(C)c2[nH]c1=O | Anoctamin-2 (ANO2, Homo sapiens, UniProt Q9NQ90) | ion flux | inhibitor |  |  | pIC50 | 6.00 |
| Cc1nonc1Cn1nnc2c(N3CC[C@H](O)C3)nc(C(C)(C)C)nc21 | Cnr2 | cAMP | agonist |  |  | pEC50 | 9.70 |
| CC(C)C[C@H](NC(=O)[C@H]1O[C@@H]1C(=O)O)C(=O)NCCCCN=C(N)N | CTSL | enzyme activity | inhibitor |  |  | pIC50 | 9.62 |
| COC(=O)[C@H](CCC(=O)Nc1cccc2c1ccn2Cc1cccc(C(N)=O)c1)NC(=O)OCc1ccccc1 | NAD-dependent protein deacetylase sirtuin-1 (SIRT1, Homo sapiens, UniProt Q96EB6) | enzyme activity | inhibitor |  |  | pIC50 | 4.17 |
| CCOC(=O)C(CC)(CCCSCCOCCOCCOCCOCCNC(=O)OC(C)(C)C)NC(=O)c1ccc(C2CC2)c(Cc2ccc(F)cc2)n1 (stereo not shown) | Cnr2 | ligand displacement |  | radioligand | cell membranes | pKi | 7.03 |
| CC[C@H](C)COc1ccc([C@@H](CO)C(=O)N[C@H](C)c2ccccc2)cc1 | G protein-coupled receptor 88 (Homo sapiens, UniProt Q9GZN0) | cAMP | agonist | TR-FRET |  | pEC50 | 5.70 |
